In ChEMBL document CHEMBL1156609, “9-N-Substituted berberine derivatives: stabilization of G-quadruplex DNA and down-regulation of oncogene c-myc” (Bioorg Med Chem, 2008):
Activity calls are given as the source filed them. The calls are words filed in the database; no cut-off is given here.

Tests used:
Homo sapiens [1] = species: Homo sapiens; assay: Binding affinity to human c-myc G-quadruplex Pu18 DNA assessed as melting temperature at 2.0 uM by FRET melting assay
How it was run: (§1)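 FRET melting of dual-labelled Pu18 (5'-FAM/3'-TAMRA), 0.2 μM, in 10 mM Tris–HCl pH 7.2 with 0.2 mM KCl, compound 2.0 μM; fluorescence recorded on a real-time PCR instrument; Tm read from melting curves, ΔTm relative to no-compound control.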

Homo sapiens [2] = species: Homo sapiens; assay: Binding affinity to human c-myc G-quadruplex Pu18 DNA assessed as change melting temperature at 2.0 uM by FRET melting assay; how it was run: as §1
Homo sapiens [3] = species: Homo sapiens; assay: Binding affinity to duplex F10T DNA assessed as change melting temperature at 2.0 uM by FRET melting assay
[4] = Inhibition of human c-myc G-quadruplex Pu27 DNA amplification at 5.0 uM by PCR-stop assay
How it was run: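 PCR-stop: Pu27 template with complementary oligomer in 1× PCR buffer, 0.16 mM dNTP, 2.5 U Taq, compound at 1.0, 2.5, 4.0 or 5.0 μM; 94 °C 3 min, then 30 cycles of 94/58/72 °C for 30 s each; products on 15% native PAGE in TBE, silver stained.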

NCI = assay: Cytotoxicity against human NCI cells by MTT assay; assay type: functional, cell-based
How it was run: (§2)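 MTT cytotoxicity assay against tumour cells; IC50 taken as mean of three independent assays.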

[5] = Cytotoxicity against human GLC cells by MTT assay; assay type: functional, cell-based; how it was run: as §2
[6] = Binding affinity to duplex F10T DNA assessed as melting temperature at 2.0 uM by FRET melting assay
Homo sapiens [7] = species: Homo sapiens; assay: Induction of G-quadruplex formation in human c-myc Pu27 DNA at 10 uM […] by gel electrophoresis
HL-60 [8] = assay: Antiproliferative activity against human HL60 cells assessed as cell count and viability at 5 to 10 uM; assay type: functional, cell-based
How it was run: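 HL60 cells (RPMI-1640, 10% FBS, penicillin/streptomycin, 37 °C, 5% CO2), about 5000 per well, given freshly dissolved compound at 0–10 μM for 4 days, re-dosed at day 5 for a further 4 days; cell count and viability by trypan blue exclusion daily from day 1 to day 8.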

HL-60 [9] = assay: Inhibition of human c-myc gene transcription in HL60 cells at 0.7-1.7 uM after 4 days by RT-PCR; assay type: functional, cell-based

Row | Tm (Homo sapiens [1]) [°C] | ΔTm (Homo sapiens [2]) [°C] | ΔTm (Homo sapiens [3]) [°C] | IC50 [4] [µM] | Tm [6] [°C] | Activity (Homo sapiens [7]) | Structure (SMILES) | IC50 (NCI) [µM] | IC50 [5] [µM] | Activity (HL-60 [8]) | Activity (HL-60 [9])
1 | 74 | 20 | 0 | 4 | 58 | – | COc1ccc2cc3[n+](cc2c1NCCN1CCCCC1)CCc1cc2c(cc1-3)OCO2 | 22 | 38 | – | –
2 | 73 | 19 | 0 | 3.9 | 58 | – | COc1ccc2cc3[n+](cc2c1NCCN(C)C)CCc1cc2c(cc1-3)OCO2 | 36 | 56 | – | –
3 | 83 | 29 | 2 | 2 | 60 | Active | COc1ccc2cc3[n+](cc2c1NCCCCCCN)CCc1cc2c(cc1-3)OCO2 | 4 | 9 | Active | Active
4 | 66 | 12 | 0 | 5.5 | 58 | – | COc1ccc2cc3[n+](cc2c1NCCO)CCc1cc2c(cc1-3)OCO2 | 35 | 51 | – | –
5 | 71 | 17 | 0 | 4.8 | 58 | – | COc1ccc2cc3[n+](cc2c1NCCCN1CCOCC1)CCc1cc2c(cc1-3)OCO2 | 85 | 102 | – | –
6 | 72 | 18 | 1 | 7.1 | 59 | – | COc1ccc2cc3[n+](cc2c1NCCN1CCOCC1)CCc1cc2c(cc1-3)OCO2 | 50 | 50 | – | –
7 | 55 | 1 | 2 | – | – | – | COc1ccc2cc3[n+](cc2c1OC)CCc1cc2c(cc1-3)OCO2 | – | – | – | –
8 | 78 | 24 | 1 | 3.2 | 59 | – | COc1ccc2cc3[n+](cc2c1NCCCN1CCCCC1)CCc1cc2c(cc1-3)OCO2 | 38 | 69 | – | –
9 | 78 | 25 | 2 | 2.3 | 60 | – | COc1ccc2cc3[n+](cc2c1NCCCN1CCCC1)CCc1cc2c(cc1-3)OCO2 | 22 | 32 | – | –
10 | 74 | 20 | 1 | 3.3 | 59 | – | COc1ccc2cc3[n+](cc2c1NCCCN(C)C)CCc1cc2c(cc1-3)OCO2 | 29 | 64 | – | –
11 | 74 | 20 | 1 | 3.6 | 59 | – | COc1ccc2cc3[n+](cc2c1NCCc1ccccc1)CCc1cc2c(cc1-3)OCO2 | 2 | 18 | – | –
